In data set [1] the test system is Escherichia coli. Kind of data set: Antibacterial activity against Escherichia coli AS19 after 4 hrs. It counts as functional. The conditions noted are these: AS19, 4 h.
Data set [2] relates to Escherichia coli. Kind of data set: Antibacterial activity against Escherichia coli AS19 assessed as growth inhibition at 10 ug/ml after 4 hrs. It counts as functional, organism-based.
Data set [3] has as its target T1, DNA topoisomerase 1 (Homo sapiens) (UniProt P11387).
T1 sequence (whole entry): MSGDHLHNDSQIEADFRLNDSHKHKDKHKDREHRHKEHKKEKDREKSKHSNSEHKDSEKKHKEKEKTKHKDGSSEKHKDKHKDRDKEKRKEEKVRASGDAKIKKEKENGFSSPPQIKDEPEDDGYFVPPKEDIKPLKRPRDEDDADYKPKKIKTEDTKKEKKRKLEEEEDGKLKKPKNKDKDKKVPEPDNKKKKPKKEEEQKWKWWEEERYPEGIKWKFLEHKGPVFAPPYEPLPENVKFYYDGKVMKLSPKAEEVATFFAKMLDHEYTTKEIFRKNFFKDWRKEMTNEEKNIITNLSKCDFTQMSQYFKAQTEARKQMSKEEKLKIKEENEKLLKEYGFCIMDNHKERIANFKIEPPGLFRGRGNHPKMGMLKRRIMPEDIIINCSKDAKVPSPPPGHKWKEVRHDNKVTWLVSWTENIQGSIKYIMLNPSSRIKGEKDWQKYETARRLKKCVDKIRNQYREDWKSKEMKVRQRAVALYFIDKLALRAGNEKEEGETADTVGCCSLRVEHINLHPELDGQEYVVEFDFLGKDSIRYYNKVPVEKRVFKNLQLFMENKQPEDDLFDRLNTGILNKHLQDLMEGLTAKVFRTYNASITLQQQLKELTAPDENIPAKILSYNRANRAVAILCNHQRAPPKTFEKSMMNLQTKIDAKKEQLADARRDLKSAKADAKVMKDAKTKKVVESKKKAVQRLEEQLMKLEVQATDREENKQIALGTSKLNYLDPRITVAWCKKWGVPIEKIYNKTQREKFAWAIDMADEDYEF
Kind of data set: Inhibition of human topoisomerase 1-mediated relaxation of circular DNA at 100 ug/ml. The procedure, abridged:
(§1)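 Relaxation assay: 0.25 μg pGEM-3Z (2743 bp, CsCl-purified) with 1 U human topoisomerase I in 10 mM Tris pH 7.9, 150 mM NaCl, 0.1 mM spermidine, 5% glycerol, tryptanthrin 10-100 μg/mL, 2 h 37 °C (or pre-relaxed 1 h, then drug 1-2 h). Stopped with sarkosyl; 1.5% agarose ± 2 μg/mL chloroquine, 50 V 3-4 h, ethidium stain; drugs bound = (Ldrug−Lo)×360°/28°.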

The subject of data set [4] is Escherichia coli. Kind of data set: Antibacterial activity against Escherichia coli AS19 in presence of 360 nm light. It counts as functional, organism-based.
Data set [5] relates to Escherichia coli. Kind of data set: Antibacterial activity against Escherichia coli AS19 at 10 ug/ml after 3 days in presence of M9 buffer. In kind it is functional, organism-based. The procedure, abridged:
(§2)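 Overnight LB culture of AS19 (pBRF14C) diluted to 10⁵-10⁶ cells/mL in M9 buffer (NH4Cl, Na2HPO4, KH2PO4); tryptanthrins at final 0.05-10 μg/mL (0.2-40 μM), 37 °C up to 72 h. Samples at ~12 h intervals plated on LB + ampicillin, counted after 24 h; surviving fraction relative to untreated M9 cells; duplicate samples, 4-8 repetitions.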

For data set [6], the system named is Escherichia coli. Kind of data set: Antibacterial activity against Escherichia coli AS19 at 0.4 ug/ml after 3 days in presence of M9 buffer. In kind it is functional, organism-based. The procedure, abridged: as §2
For data set [7], the system named is Escherichia coli. Kind of data set: Antibacterial activity against Escherichia coli AS19 at 0.6 to 2 ug/ml. It counts as functional, organism-based.
Data set [8] has as its system Escherichia coli. Kind of data set: Antibacterial activity against Escherichia coli AS19 at 0.1 ug/ml. It counts as functional, organism-based.
The test system of data set [9] is Escherichia coli. Kind of data set: Antibacterial activity against Escherichia coli AS19 assessed as cell viability at 10 ug/ml after 20 to 24 hrs. In kind it is functional. The procedure, abridged:
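LB growth assay with AS19 (pBRF14C) at 37 °C with shaking; after 20-24 h exposure, dilutions in M9 buffer plated (200-400 cells) on LB + 30 μg/mL ampicillin, colonies counted after 24 h at 37 °C; viability = treated cells/mL divided by untreated cells/mL.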

The subject of data set [10] is Escherichia coli. Kind of data set: Antibacterial activity against Escherichia coli AS19 at 0.01 ug/ml. It counts as functional, organism-based.
The test system of data set [11] is Escherichia coli. Kind of data set: Antibacterial activity against Escherichia coli AS19 at 2.5 to 20 ug/ml after 4 hrs. In kind it is functional, organism-based.
Data set [12] concerns Escherichia coli. Kind of data set: Mutagenic activity in Escherichia coli assessed as induction of frame shift mutation.
Data set [13] deals with Escherichia coli. Kind of data set: Antibacterial activity against Escherichia coli AS19 at 1 ug/ml after 4 hrs. In kind it is functional, organism-based.
Data set [14] deals with Escherichia coli. Kind of data set: Antibacterial activity against Escherichia coli AS19 at 0.5 to 10 ug/ml after 3 days in presence of M9 buffer. In kind it is functional, organism-based. The conditions noted are these: 0.05 to 10 ug/ml, in the assay text read “0.05 to 10 ug/ml” for “0.5 to 10 ug/ml”. In short, it runs like this:
as §2

The target of data set [15] is T1, DNA topoisomerase 1 (Homo sapiens). Kind of data set: Inhibition of human topoisomerase 1-mediated relaxation of circular DNA. The procedure, abridged:
as §1

SMILES strings stand for the structures. In brackets after ≈: the same amount, converted by molar mass. Activity calls are given as the source filed them. No cut-off for these calls is given here.

The term GI50 denotes the concentration at which growth is held to half of that of the control. In the data set on Escherichia coli [1], `O=C1c2ccccc2-n2c1nc1ccccc1c2=O` [TRYPTANTHRIN] yielded a GI50 of 2.25 µg/mL (≈ 9.06 µM). Besides, the “growth inhibition (GI)” value in the data set with Escherichia coli [2] was “Active”.

On to `O=C1c2cc([N+](=O)[O-])ccc2-n2c1nc1ccccc1c2=O`, for which the GI50 in the data set with Escherichia coli [1] was 0.6 µg/mL (≈ 2.05 µM). The “growth inhibition (GI)” value in the data set on Escherichia coli [2] was “Active”. Moreover, the inhibition entry in [3] is “inactive”.

Consider `O=c1c2ccccc2nc2n1-c1ccc(F)cc1/C2=N\O`, for which, in the data set with Escherichia coli [4], the outcome was inactive. For the same molecule, the outcome with Escherichia coli [5] was Active.

Regarding `O=C1c2cc(Br)ccc2-n2c1nc1ccccc1c2=O`, the result with Escherichia coli [6] was Active.

For the molecule `O=C1c2ccccc2-n2c1nc1nccnc1c2=O`, the concentration for 50% growth inhibition (GI50) in the data set with Escherichia coli [1] is 1.5 µg/mL (≈ 5.99 µM). Also, the outcome with Escherichia coli [7], in the data set on Escherichia coli [4] and in the data set on Escherichia coli [5] was Active. Besides, the “growth inhibition (GI)” value with Escherichia coli [2] is “Active”.

Consider `O=Nc1c2ccccc2n2c(O)c3ccccc3nc12`, for which the outcome in the data set on Escherichia coli [4] was inactive.

For the molecule `O=C1c2cc(F)ccc2-n2c1nc1ncccc1c2=O`, the outcome in the data set with Escherichia coli [8] and in the data set with Escherichia coli [10] was inactive. The molecule also returned a GI50 with Escherichia coli [1] of 0.6 µg/mL (≈ 2.25 µM). Further, in the data set on Escherichia coli [9], the Activity stood at 15%. In addition, the “growth inhibition (GI)” value with Escherichia coli [2] was “Active”. Further, the outcome in the data set on Escherichia coli [11], in the data set on Escherichia coli [13] and in the data set with Escherichia coli [5] was Active. Moreover, the “fold change (FC)” value with Escherichia coli [12] came to 4.

As to `O=C1c2cc(F)ccc2-n2c1nc1ccccc1c2=O`, in the data set on Escherichia coli [6], the result was Active.

Turning to `O=c1c2cccnc2nc2n1-c1ccccc1/C2=N\O`, the outcome in the data set on Escherichia coli [4] was inactive.

Turning to `O=C1c2ccccc2-n2c1nc1ncccc1c2=O`, the GI50 with Escherichia coli [1] was found to be 1.3 µg/mL (≈ 5.22 µM). Moreover, the “growth inhibition (GI)” value with Escherichia coli [2] is “Active”. For the same molecule, the result in the data set on Escherichia coli [14] and in the data set on Escherichia coli [5] was Active. Moreover, the inhibition result in [15] is “inactive”. The “fold change (FC)” value in the data set with Escherichia coli [12] was 22.

The values are drawn from ChEMBL document CHEMBL1158534, “Antimicrobial activity of tryptanthrins in Escherichia coli” (J Med Chem, 2010).
